For one data set, the system named is HL7702. Briefly: MTT cell growth inhibition assay, HL7702. The format is cell-based. The following applies: Homo sapiens, L02, 72 h, read-out: IC50 HL7702. Put shortly:
(§1)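 MTT assay. Seeding per well was 3 × 10^3 for cancer cells, 4 × 10^3 for HUVEC and 8 × 10^3 for HL7702. Test compound was added after adherence and incubated 72 h. MTT (5 mg mL−1 stock) was added for a further 4 h at 37 °C, formazan was dissolved in DMSO, and absorbance was read at 570 nm. Inhibition was calculated relative to controls, and IC50 is the concentration giving 50% growth inhibition.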

The test system of another data set is HeLa. Briefly: MTT cell growth inhibition assay, HeLa. The format is cell-based. The conditions noted are these: Homo sapiens, 72 h, read-out: IC50 HeLa. Put shortly:
as §1

A further data set relates to MDA-MB-231. The data set can be described thus: MTT cell growth inhibition assay, MDA-MB-231. The format is cell-based. The conditions noted are these: Homo sapiens, MDA-MB-231, 72 h, read-out: IC50 MDA-MB-231. Summed up:
as §1

For the next data set, the system named is HepG2. Briefly: MTT cell growth inhibition assay, HepG2. The following applies: Homo sapiens, HepG2, 72 h, read-out: IC50 HepG2. The format is cell-based. Put shortly: as §1
In the next data set the test system is BGC-823. Briefly: MTT cell growth inhibition assay, BGC-823. It is filed as cell-based. The following applies: Homo sapiens, BGC-823, 72 h, read-out: IC50 BGC-823. Summed up: as §1
The test system of data set [1] is Hsp90 client proteins (Her2, AKT, CDK4) and Hsp70 in MDA-MB 231 cells. Briefly: Western blot assay of Hsp90 inhibition in cellular system. It is filed as cell-based, human. The following applies: 0.5 μM. Summed up: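 MDA-MB 231 cells were treated with or without test compound over different time courses. Cells were lysed in ice-cold Tris-HCl (pH 7.4) buffer with Triton, EDTA/EGTA, phosphatase and protease inhibitors, then boiled 10 min in SDS loading buffer. Proteins were separated by 8–12% SDS-PAGE and transferred to PVDF. Membranes were blocked in 5% BSA in PBS-Tween for 1 h, incubated with primary antibodies overnight at 4 °C, and detected with peroxidase-conjugated anti-rabbit or anti-mouse secondary antibodies and ECL.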
Background: In western blotting, separated proteins are transferred to a membrane and probed.

For a further data set, the system named is SW480. Briefly: MTT cell growth inhibition assay, SW480. It is filed as cell-based. The conditions noted are these: Homo sapiens, SW480, 72 h, read-out: IC50 SW480. Put shortly: as §1
The test system of the next data set is HUVEC. The data set can be described thus: MTT cell growth inhibition assay, HUVEC. It is filed as cell-based. The conditions noted are these: Homo sapiens, 72 h, read-out: IC50 HUVEC. Put shortly:
as §1

Data set [2] in a line: In vivo hepatotoxicity assay. Also noted: species or system Kunming mice. The following applies: mice. Summed up:
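Female Kunming mice (4–6 weeks) were randomised into three groups of three: vehicle control, or test compound or parent ansamycin at 10 mg kg−1. They were injected once daily for three consecutive days. Serum AST and ALT were then measured with spectrophotometric kits and reported in U L−1.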

Another data set has as its system A431. The data set can be described thus: MTT cell growth inhibition assay, A431. The format is cell-based. The conditions noted are these: Homo sapiens, A-431, 72 h, read-out: IC50 A431. Put shortly: as §1
The next data set has as its system A549. The data set can be described thus: MTT cell growth inhibition assay, A549. It is filed as cell-based. The following applies: Homo sapiens, A549, 72 h, read-out: IC50 A549. Summed up:
as §1

The test system of the next data set is MDA-MB-231 xenograft. The data set can be described thus: In vivo antitumor assay, MDA-MB-231 xenograft model. Also noted: species or system nude mice. The following applies: 10 mg kg^−1 via caudal vein every three days, 15 days. Put shortly: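 Female athymic nude mice (6–7 weeks) first received 5 × 10^6 logarithmic-phase MDA-MB-231 cells s.c. in physiological saline. After two weeks, tumour fragments were implanted into the right flank. At a mean tumour volume of 100 mm3, mice were randomised (6 per group) and dosed 10 mg kg−1 via the tail vein every three days for 15 days. Vehicle was 5% glucose with 1% DMSO and 2% lecithin; a reference Hsp90 inhibitor served as positive control. Calipers were used every three days, with V = length × width²/2. TGI came from final tumour weights, and T/C from mean RTV (Vt/V0). Student's two-tailed t test was used, P < 0.05.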

The mark [3] stands for this setting: 10 mg kg^−1, injected once a day for three days, blood serum.

The text below walks through data of paper PMC9076653 (RSC Advances, 2019).

“And” between values parts separate entries of the source, which are not always exact repeats. Equal entries are not always repeated.

The IC50 is the concentration that gives 50% inhibition. Consider `COC1=C2C[C@@H](C)C[C@H](OC)[C@H](O)[C@@H](C)/C=C(\C)[C@H](OC(N)=O)[C@@H](OC)/C=C\C=C(/C)C(=O)NC(=CC1=O)C2=O` [GA, Geldanamycin], for which the 50% inhibitory concentration (IC50) in the data set with HL7702 was found to be 133 ± 20 nM; with HeLa it was 731 ± 53 nM; in the data set on MDA-MB-231, 59 ± 13 nM; with HepG2, 45 ± 7 nM; in the data set with BGC-823 it was 40 ± 8 nM; in the data set on SW480, 298 ± 34 nM. Also, the IC50 came to 18 ± 3 nM in the data set with HUVEC, 45 ± 6 nM with A431 and 91 ± 7 nM in the data set with A549. For the same compound, in data set [1], the “levels of Hsp70” value was “markedly increased”. In data set [2] (setting [3]), this compound came in with an ALT of 273.0 ± 25.3 U L^−1. Moreover, in data set [2] (setting [3]), the AST was 317.2 ± 39.1 U L^−1. In addition, the “AST and ALT levels versus vehicle control group” value in data set [2] (10 mg kg^−1, three days) is “significantly higher”.
What is called T/C is the ratio of treated to control. What is called TGI is the reduction of tumour growth relative to the control group. Take `C=CCNC1=C2C[C@@H](C)C[C@H](OC)[C@H](O)[C@@H](C)/C=C(\C)[C@H](OC(N)=O)[C@@H](OC)/C=C\C=C(/C)C(=O)NC(=CC1=O)C2=O` [Compound 17-AAG, 17-allylamino-17-demethoxygeldanamycin]: the IC50 in the data set on HL7702 came out at 105 ± 7 nM; with HeLa, 112 ± 18 nM; in the data set with MDA-MB-231 it was 324 ± 76 nM; in the data set on HepG2, 82 ± 16 nM; in the data set with BGC-823, 725 ± 99 nM; in the data set on SW480, 614 ± 85 nM. Besides, the IC50 is 271 ± 38 nM in the data set on HUVEC, 72 ± 4 nM in the data set on A431 and 87 ± 6 nM in the data set with A549. Besides, the T/C in the data set with MDA-MB-231 xenograft (relative tumor volume) was 41.9% and 41.9 ± 11.3%. In addition, in the data set on MDA-MB-231 xenograft (tumor weight), the TGI was 55.1% and 55.1 ± 5.5%. In addition, in data set [1], the “levels of Hsp70” value is “markedly increased”.
